Results reported in ChEMBL document CHEMBL3228043, “Alkylating nucleosides. 2. Synthesis and cytostatic activity of bromomethylpyrazole and pyrazole nitrogen mustard nucleosides” (1979).
Values after ≈ are worked out from the molar mass of the structure shown.

system: HeLa; experiment: Cytostatic activity against human HeLa cells after 72 hrs by FCR-based colorimetric method; assay type: functional; conditions: read-out: ED50 (the source's name)
In short: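 HeLa cells seeded at 10⁵ cells/mL in Minimal Eagle's medium with 10% fetal calf serum in Leighton tubes at 37 °C; after 2-3 h attachment, compound added as suspension in sterile saline with 0.05% (v/v) Tween 80 (10% of final volume). Incubated 72 h at 37 °C; growth estimated from cell protein by Oyama-Eagle colorimetric method; 6-mercaptopurine positive control.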

`Br.NCc1cc(C(N)=O)n([C@@H]2O[C@H](CO)[C@@H](O)[C@H](O)[C@H]2O)n1` was tested. Which EC50 did it give?
The EC50 was > 100 µg/mL.

How did the EC50 turn out when `CC(=O)OC[C@H]1O[C@@H](n2nc(CBr)cc2C(N)=O)[C@H](OC(C)=O)[C@@H](OC(C)=O)[C@@H]1OC(C)=O` was run?
Its EC50 is 4 µg/mL (≈ 7.49 µM).

How did the EC50 turn out when `CC(=O)O[C@@H]1[C@H](OC(C)=O)[C@H](OC(C)=O)CO[C@H]1n1nc(CN(CCCl)CCCl)cc1C(N)=O` was run?
Its EC50 is 50 µg/mL (≈ 95.5 µM).

Which EC50 does the source give for `CC(=O)OC[C@H]1O[C@@H](n2nc(C(N)=O)cc2CBr)[C@H](OC(C)=O)[C@@H]1OC(C)=O` here?
Its EC50 is 2 µg/mL (≈ 4.33 µM).

For `CCOC(=O)c1cc(CN(CCCl)CCCl)nn1[C@@H]1O[C@H](COC(C)=O)[C@@H](OC(C)=O)[C@H]1OC(C)=O`, which EC50 is on record?
Its EC50 is > 100 µg/mL.

`CCOC(=O)c1cc(CN(CCCl)CCCl)nn1[C@@H]1OC[C@@H](OC(C)=O)[C@@H](OC(C)=O)[C@H]1OC(C)=O` was tested. Which EC50 did it give?
The EC50 was > 100 µg/mL.

How did the EC50 turn out when `Sc1ncnc2nc[nH]c12` [MERCAPTOPURINE ANHYDROUS] was run?
Its EC50 is 0.1 µg/mL (≈ 0.657 µM).

`CC(=O)OC[C@H]1O[C@@H](n2nc(CN(CCCl)CCCl)cc2C(N)=O)[C@H](OC(C)=O)[C@@H](OC(C)=O)[C@@H]1OC(C)=O` was tested. Which EC50 did it give?
Its EC50 is > 100 µg/mL.

With `CC(=O)OC[C@H]1O[C@@H](n2nc(CBr)cc2C(N)=O)[C@H](OC(C)=O)[C@@H]1OC(C)=O` as the compound, how does the EC50 read?
Its EC50 is 2 µg/mL (≈ 4.33 µM).

`CC(=O)OC[C@H]1O[C@@H](n2nc(CN(CCCl)CCCl)cc2C(N)=O)[C@H](OC(C)=O)[C@@H]1OC(C)=O` was tested. Which EC50 did it give?
The EC50 was 35 µg/mL (≈ 66.9 µM).

`CCOC(=O)c1cc(CN(CCCl)CCCl)nn1[C@@H]1O[C@H](COC(C)=O)[C@@H](OC(C)=O)[C@H](OC(C)=O)[C@H]1OC(C)=O` was tested. Which EC50 did it give?
The EC50 was > 100 µg/mL.

Which EC50 does the source give for `Br.NCc1cc(C(N)=O)n([C@@H]2OC[C@@H](O)[C@@H](O)[C@H]2O)n1` here?
Its EC50 is > 100 µg/mL.

With `Br.NCc1cc(C(N)=O)n([C@@H]2O[C@H](CO)[C@@H](O)[C@H]2O)n1` as the compound, how does the EC50 read?
Its EC50 is > 100 µg/mL.

With `CCOC(=O)c1cc(CBr)nn1[C@@H]1OC[C@@H](OC(C)=O)[C@@H](OC(C)=O)[C@H]1OC(C)=O` as the compound, how does the EC50 read?
Its EC50 is 2 µg/mL (≈ 4.07 µM).

With `CC(=O)O[C@@H]1[C@H](OC(C)=O)[C@H](OC(C)=O)CO[C@H]1n1nc(CBr)cc1C(N)=O` as the compound, how does the EC50 read?
The EC50 was 3 µg/mL (≈ 6.49 µM).

For `CCOC(=O)c1cc(CBr)nn1[C@H]1O[C@H](COC(C)=O)[C@@H](OC(C)=O)[C@H](OC(C)=O)[C@H]1OC(C)=O`, which EC50 is on record?
Its EC50 is 5 µg/mL (≈ 8.88 µM).

Which EC50 does the source give for `CCOC(=O)c1cc(CBr)nn1[C@@H]1O[C@H](COC(C)=O)[C@@H](OC(C)=O)[C@H](OC(C)=O)[C@H]1OC(C)=O` here?
The EC50 was 5 µg/mL (≈ 8.88 µM).

`CCOC(=O)c1cc(CBr)n([C@@H]2O[C@H](COC(C)=O)[C@@H](OC(C)=O)[C@H](OC(C)=O)[C@H]2OC(C)=O)n1` was tested. Which EC50 did it give?
The EC50 was 6 µg/mL (≈ 10.7 µM).

With `CCOC(=O)c1cc(CBr)nn1[C@@H]1O[C@H](COC(C)=O)[C@@H](OC(C)=O)[C@H]1OC(C)=O` as the compound, how does the EC50 read?
Its EC50 is 2.5 µg/mL (≈ 5.09 µM).
